High-throughput results (PubChem)
T cruzi inh – inhibitors of intracellular T. cruzi growth, primary screen, luminescence, NIH3T3 host cells; inhibition, % (concentration not given with the values); T. cruzi beta-gal in NIH3T3, 90 h; hit rate 1.4% among 300,000;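 active = mean inhibition across valid replicates above about 55%, limit read from the data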;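 note: signal also drops with host cell toxicity which is not excluded here; higher percent means less beta-gal luminescence so fewer parasites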
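Test system: β-gal T. cruzi (Tulahuen C4) inside NIH/3T3 cells / Quantity: 5,000 cells/well / Measured by: luminescence from GalScreen with 0.05% NP40, read after 60 min / Medium: DMEM plus 2% FBS / Measure: parasite load inhibition, % / Reagent: Tulahuen C4 trypomastigotes, 5000/well / Schedule: co-culture of at least 90 h after 3 h attachment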
Beta apoptosis – inhibitors of cytokine-induced beta cell apoptosis, primary screen, luminescence | protection from apoptosis, % (no concentration beside the values) | AID 435005, 2010 | INS-1E cytokine-induced death, ATP luminescence, 48 h; percent of positive-control rescue, neutral wells zero | hit rate 0.8% among 300,000;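 active = Every replicate reaches about 75%, or at least half do and their mean reaches it too, limit read from the data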;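 note: higher means more ATP so stronger rescue from cytokine killing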
HIF activator – HIF pathway transcriptional activators, primary screen, cell-based, U2OS HRE-luciferase, luminescence; U2OS HRE-luciferase reporter; normalized: DMSO 0%, desferrioxamine 100%; activation, % at 7.5 µM (by protocol); hit rate 0.32% among 300,000; AID 1910, 2009;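 active = mean activation of at least 10% of the iron chelator positive control signal, with at least half of replicates also reaching 10%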
A1 inh – caspase 3/7 activation in MEF A1-2A-BIM cells, primary screen, A1 inhibitor project, cell-based, luminescence, HTS. Caspase-Glo 3/7 luminescence, 3 h; percent of clofoctol response, vehicle zero. caspase activation, % (test concentration not listed). hit rate 0.066% among 330,000;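 active = over half of replicate activation scores above 10%, or exactly half above 10 with the replicate mean above 10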
KLF5 inhibitor – KLF5 expression inhibitors, primary screen, DLD-1 cells, luminescence; DLD-1 KLF5 promoter-luciferase reporter; inhibition, % at 5 µM; hit rate 0.23% among 290,000; AID 1700, 2009;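 active = inhibition above a per-plate limit of that plate's mean compound inhibition plus 3 SD, cut at about 60% in these data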;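 note: higher means less KLF5 promoter-driven luciferase light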
Hits are given with their value; 0 = inactive; ? = inconclusive; - = no result given. Sampled rows, rich in hits. Any-hit rate of the full collection: about 2.3%.

SMILES | T cruzi inh | Beta apoptosis | HIF activator | A1 inh | KLF5 inhibitor
COc1ccc2sc(N(CCCN(C)C)C(=O)c3ccc(C(=O)c4ccccc4)cc3)nc2c1 | 0 | - | 0 | 0 | -
COc1cccc(CNS(=O)(=O)c2cc3c(cc2Cl)NC(=O)CO3)c1 | 0 | 0 | 0 | 0 | 0
CN1c2cccc3cccc(c23)N(C)C1(C)C | 0 | 0 | 0 | 0 | 0
COc1ccc(-c2nn(-c3ccccc3)cc2/C=C/C(=O)N2CCN(c3ccccn3)CC2)cc1 | 55 | 0 | 0 | 0 | 0
CCOc1ccc(NCC(=O)c2ccc(C)cc2)cc1 | 57 | 0 | 0 | 0 | 0
N#Cc1c2c(c(Nc3ccc(O)cc3)n3c1nc1ccccc13)CCC2 | 0 | 0 | 0 | 0 | 0
Cc1c(C(=O)Nc2cccc(Cl)c2)c2ccccn2c1CCc1ccncc1 | 55.8 | - | 0 | - | 0
COc1ccc(-c2cc(=O)oc3c(C)c(OC(=O)c4cccs4)ccc23)cc1 | 0 | 0 | 0 | 17.2 | 0
O=C(c1cccs1)N1CCC(c2nc3c(nnn3Cc3ccccc3Cl)c(=O)[nH]2)CC1 | 0 | - | 0 | 0 | 0
COc1cc2c(OC(C)=O)c3c(c(-c4ccc5c(c4)OCO5)c2cc1OC)C(=O)OC3 | 0 | 0 | 0 | 0 | 0
CCC12CN3CC(CC)(CN(C1)C3c1ccc([N+](=O)[O-])o1)C2=O (stereo unspecified) | 60.0 | 0 | 0 | 0 | 0
CCN(CC)S(=O)(=O)c1ccc(NN=C2CCN(C)CC2)c([N+](=O)[O-])c1 | 58 | 0 | 0 | 0 | 0
CCCCN(C)Cc1c(C)[nH]c2c(Cl)cccc2c1=O | 60 | - | 0 | 0 | 0
O=[N+]([O-])c1ccc(SCCc2ccncc2)cc1 | 0 | 0 | 0 | 0 | 0
Cc1ccc(NC(=O)c2cccc(S(=O)(=O)N3CCc4ccccc4C3)c2)nc1 | 0 | 0 | 0 | - | -
O=C(N/N=C/c1ccccn1)c1ccccc1 | 0 | 0 | 0 | 0 | 0
O=C(CNc1ccc2ccccc2c1)N/N=C/c1ccc(C(=O)O)cc1 | 0 | 0 | 0 | 0 | 0
CCOc1ncccc1C(=O)Nc1cccc(S(=O)(=O)N2CCOCC2)c1 | - | 0 | - | 0 | -
CC(C)(C)[C@H]1COC(=O)[C@H](Cc2ccc(F)cc2)CC/C=C/C[C@@H](CC(=O)N[C@H](CO)Cc2ccccc2)C(=O)N1 | - | 0 | - | 0 | -
COc1ccc(NC(=O)CN(C)CC(=O)N2CC(=O)Nc3ccccc32)cc1 | - | 0 | - | 0 | -
O=Cc1cc(N=Nc2cccc(C(=O)O)c2)ccc1O | 0 | 0 | 0 | 0 | 0
N#Cc1ccccc1NC(=O)c1ccccc1OCC(=O)Nc1ccc2c(c1)oc1ccccc12 | 61 | 0 | - | 0 | 0
O=C(NCC1COCCO1)c1ccc2nc(Cc3cccc(Cl)c3)oc2c1 (stereo unspecified) | 0 | - | 0 | 0 | 0
NC(=O)Cc1ccc(C(=O)CSc2nnc(-c3ccncc3)n2C2CC2)s1 | - | 0 | - | 0 | -
COc1cc(CN2CCCC(CCC(=O)NCc3ccc(C)o3)C2)cc2c1OCO2 (stereo unspecified) | 69 | 0 | 0 | 0 | 0
SMILES | T cruzi inh | Beta apoptosis | HIF activator | A1 inh | KLF5 inhibitor
NC(=O)c1sc2nccc(Nc3ccccc3)c2c1N | 0 | 0 | 10.5 | 0 | 0
COc1ccc(CN(C)CC(O)COc2ccc(-c3ccccc3)cc2)cc1OC (stereo unspecified) | 58.0 | - | 0 | 0 | 0
COc1ccc(CNCCC(c2ccccc2)c2ccc3c(c2)OCO3)cc1 (stereo unspecified) | 58.6 | 85.4 | 0 | 0 | 0
Cc1ccnc(SCC(=O)Nc2sc3c(c2C#N)CCCC3)n1 | 0 | 106.3 | 0 | 0 | 0
CC1=C(C(=O)Nc2ccccc2F)C(c2ccsc2)C2=C(CC(c3ccccc3)CC2=O)N1 (stereo unspecified) | 56.1 | 0 | 0 | 0 | 0
Oc1c(N=NC(=S)Nc2ccccc2F)c2ccccc2n1Cc1ccccc1F | 88 | 0 | 0 | 0 | 0
COc1ccc(C(=O)Nc2ccccc2C(=O)N/N=C/c2ccccn2)cc1OC | 0 | 95 | 19 | 0 | 0
Cc1ccc(SC(CC(=O)c2ccc(F)cc2)C(=O)O)cc1 (stereo unspecified) | 0 | - | 0 | 0 | 0
Cc1ccc(S(=O)(=O)N(C)C)cc1NC(=O)C(C)OC(=O)C1CCCCC1 (stereo unspecified) | - | 0 | - | 0 | -
CCCNC(=O)c1ccc2c(=O)c(O)c(-c3cccc(Br)c3)[nH]c2c1 | 0 | 98 | 0 | 0 | -
Cc1sc(NC(=O)Cc2ccc3c(c2)OCO3)nc1-c1ccc2c(c1)CCN2C(=O)c1ccc(F)cc1 | 0 | 0 | 0 | 0 | 0
CC(c1nnc(SCC(=O)c2c(N)n(C3CC3)c(=O)[nH]c2=O)n1-c1ccc(F)cc1)N(C)C (stereo unspecified) | - | 0 | - | 0 | -
C=CCN1C(=O)c2ccc(C(=O)N(CCC)CC(=O)Nc3ccccc3C)cc2C1=O | 0 | 0 | 0 | 0 | -
CCC1Oc2ccccc2N(CC(=O)Nc2ccccc2OC)C1=O (stereo unspecified) | 0 | 0 | 225 | 0 | 0
N#Cc1cc(Oc2cccc3cccnc23)c(-n2nnc3ccccc32)cc1C#N | 57 | 0 | 0 | 0 | 0
CCc1ccc(C(=O)NNC(=O)CCC2CCCCC2)cc1 | 0 | 0 | 0 | 0 | 0
CCCCN(C)Cc1c(C)[nH]c2c(ccc3ccccc32)c1=O | 0 | 0 | 0 | 0 | 0
CS(=O)(=O)c1ccc(NC(=O)C2CCCN(C(=O)c3ccc(Cl)cc3)C2)cc1 (stereo unspecified) | - | 0 | - | 0 | -
O=C(NCCS(=O)(=O)N1CCC2(CC1)OCCO2)c1ccc(F)cc1 | 0 | 0 | 0 | 0 | -
CCOc1ccc(S(=O)(=O)c2c(C(=O)c3ccccc3)cnc3cc4c(cc23)OCCO4)cc1 | 70.9 | 0 | 0 | 0 | 0
CCn1ncc(NC(=O)Nc2cccc(C(F)(F)F)c2)c1C(N)=O | 0 | 0 | 0 | 0 | 0
O=C(C1CCCCC1)N(CCN1CCCC1)c1nc2ccccc2s1 | 57 | - | - | 0 | 0
CCS(=O)(=O)c1ncc(Cl)c(C(=O)Nc2ccc(C)cc2)n1 | 79 | 0 | 0 | ? | 0
CCOc1ccc2c(C)c(Cl)c(=O)oc2c1 | 0 | 0 | 96 | 0 | 0
CC(=O)Nc1ccc(NC(=O)C(C)Oc2ccc(C)nc2[N+](=O)[O-])cc1 (stereo unspecified) | - | 0 | - | 0 | -
COc1ccc(C2/C=C\CN(C(=O)Nc3ccc(C(F)(F)F)cc3)CC(=O)N2Cc2ccc(F)cc2)cc1 (stereo unspecified) | 0 | 80.6 | 0 | 0 | -
C#CC(=O)N(c1cccc(OC)c1)C(C(=O)NC1CCCC1)c1cccs1 (stereo unspecified) | 0 | 94.2 | 0 | 0 | 0
O=[N+]([O-])c1ccc(CN2CCN(c3ccc(Cl)cc3)CC2)o1 | 59.3 | 0 | 0 | 0 | 0
O=C(COc1ccccc1[N+](=O)[O-])Nc1ccc2oc(=O)ccc2c1 | 0 | 0 | 0 | ? | 0
C=CCc1cc(Cl)ccc1OCCNCCOC | 0 | 0 | 0 | 0 | 0
